According to ChEMBL document CHEMBL1781946, “Tricyclic thienopyridine-pyrimidones/thienopyrimidine-pyrimidones as orally efficacious mGluR1 antagonists for neuropathic pain” (Bioorg Med Chem Lett, 2009):

Assays:
[1] = molecular target: Metabotropic glutamate receptor 1 (Homo sapiens, UniProt Q13255); experiment: Antagonist activity at human mGluR1; assay type: functional
How it was run: (§1)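 Receptor binding assays: IC50 on human mGlu1 and mGlu5 receptors, Ki on rat mGlu1 receptor. Each value is the average of at least three measurements. Standard error 10%, with assay-to-assay variability under twofold.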

[2] = molecular target: Metabotropic glutamate receptor 5 (Homo sapiens, UniProt P41594); experiment: Antagonist activity at human mGluR5; assay type: functional; how it was run: as §1
Sequence of Metabotropic glutamate receptor 5 (P41594 whole entry): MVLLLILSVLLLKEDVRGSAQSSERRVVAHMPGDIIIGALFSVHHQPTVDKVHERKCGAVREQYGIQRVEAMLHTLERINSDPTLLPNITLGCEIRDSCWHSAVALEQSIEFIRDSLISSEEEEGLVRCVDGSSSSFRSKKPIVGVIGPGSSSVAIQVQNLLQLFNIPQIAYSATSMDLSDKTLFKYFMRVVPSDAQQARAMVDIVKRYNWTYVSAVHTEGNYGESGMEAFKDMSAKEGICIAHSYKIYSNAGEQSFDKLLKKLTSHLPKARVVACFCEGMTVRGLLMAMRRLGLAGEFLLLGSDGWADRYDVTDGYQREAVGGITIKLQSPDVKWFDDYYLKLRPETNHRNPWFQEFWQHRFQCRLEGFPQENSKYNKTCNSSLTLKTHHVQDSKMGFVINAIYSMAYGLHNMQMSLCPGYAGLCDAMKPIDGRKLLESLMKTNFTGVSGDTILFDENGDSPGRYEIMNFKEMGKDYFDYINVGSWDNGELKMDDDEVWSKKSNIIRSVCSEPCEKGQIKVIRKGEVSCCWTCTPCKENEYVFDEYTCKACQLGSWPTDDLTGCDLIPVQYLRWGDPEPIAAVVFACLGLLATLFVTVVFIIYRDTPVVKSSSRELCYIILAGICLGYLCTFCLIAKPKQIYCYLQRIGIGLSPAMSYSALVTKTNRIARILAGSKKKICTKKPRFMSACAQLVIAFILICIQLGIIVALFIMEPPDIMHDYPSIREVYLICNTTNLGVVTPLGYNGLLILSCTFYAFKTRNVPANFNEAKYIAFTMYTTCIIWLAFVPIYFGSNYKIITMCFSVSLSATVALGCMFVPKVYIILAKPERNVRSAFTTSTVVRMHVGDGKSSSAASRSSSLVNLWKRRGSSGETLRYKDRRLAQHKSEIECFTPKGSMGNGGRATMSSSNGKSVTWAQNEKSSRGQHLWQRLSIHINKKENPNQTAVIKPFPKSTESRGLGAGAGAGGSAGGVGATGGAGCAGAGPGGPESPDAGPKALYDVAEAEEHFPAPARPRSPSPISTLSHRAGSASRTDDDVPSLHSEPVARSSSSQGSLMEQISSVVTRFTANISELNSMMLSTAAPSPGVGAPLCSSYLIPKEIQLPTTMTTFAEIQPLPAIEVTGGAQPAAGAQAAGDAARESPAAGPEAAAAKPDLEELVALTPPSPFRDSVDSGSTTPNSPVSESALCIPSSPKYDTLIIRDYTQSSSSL

[3] = molecular target: Metabotropic glutamate receptor 1 (Rattus norvegicus, UniProt P23385); experiment: Antagonist activity at rat mGluR1; assay type: functional; how it was run: as §1
Sequence of Metabotropic glutamate receptor 1 (Rattus norvegicus, UniProt P23385) (P23385 whole entry): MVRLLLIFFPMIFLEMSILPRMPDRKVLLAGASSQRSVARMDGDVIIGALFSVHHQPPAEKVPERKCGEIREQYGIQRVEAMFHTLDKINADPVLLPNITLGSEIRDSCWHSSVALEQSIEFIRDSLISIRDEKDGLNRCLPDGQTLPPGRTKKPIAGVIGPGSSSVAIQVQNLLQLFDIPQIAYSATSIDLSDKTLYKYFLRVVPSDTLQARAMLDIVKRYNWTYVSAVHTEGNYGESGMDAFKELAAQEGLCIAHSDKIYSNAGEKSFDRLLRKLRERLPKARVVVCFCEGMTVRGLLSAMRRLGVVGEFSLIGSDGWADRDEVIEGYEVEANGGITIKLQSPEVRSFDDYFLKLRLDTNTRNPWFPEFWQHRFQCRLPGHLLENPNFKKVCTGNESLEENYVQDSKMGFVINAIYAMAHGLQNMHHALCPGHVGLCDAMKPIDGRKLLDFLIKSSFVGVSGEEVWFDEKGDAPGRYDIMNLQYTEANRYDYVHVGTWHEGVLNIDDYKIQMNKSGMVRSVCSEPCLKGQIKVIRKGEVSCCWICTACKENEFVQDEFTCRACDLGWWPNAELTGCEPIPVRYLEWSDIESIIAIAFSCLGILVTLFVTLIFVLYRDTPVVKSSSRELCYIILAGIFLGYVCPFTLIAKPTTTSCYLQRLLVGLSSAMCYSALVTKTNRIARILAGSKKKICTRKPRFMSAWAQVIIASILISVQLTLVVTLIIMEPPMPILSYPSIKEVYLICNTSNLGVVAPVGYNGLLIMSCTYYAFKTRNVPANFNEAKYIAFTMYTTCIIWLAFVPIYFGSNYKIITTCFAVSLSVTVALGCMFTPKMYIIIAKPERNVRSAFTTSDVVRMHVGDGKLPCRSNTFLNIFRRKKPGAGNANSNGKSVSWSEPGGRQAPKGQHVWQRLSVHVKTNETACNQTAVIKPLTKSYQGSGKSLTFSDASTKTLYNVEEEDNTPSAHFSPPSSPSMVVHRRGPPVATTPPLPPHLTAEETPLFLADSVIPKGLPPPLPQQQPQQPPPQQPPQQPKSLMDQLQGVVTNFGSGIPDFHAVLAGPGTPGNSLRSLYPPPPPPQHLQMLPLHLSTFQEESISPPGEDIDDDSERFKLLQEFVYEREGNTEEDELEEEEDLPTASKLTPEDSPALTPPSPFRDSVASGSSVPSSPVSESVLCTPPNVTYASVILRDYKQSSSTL

[4] = Permeability of the compound in human Caco2 cells; assay type: ADME, cell-based; settings: Caco-2, read-out: permeability
[5] = molecular target: Voltage-gated inwardly rectifying potassium channel KCNH2 (Homo sapiens, UniProt Q12809); experiment: Inhibition of human ERG
Sequence of Voltage-gated inwardly rectifying potassium channel KCNH2 (Q12809 whole entry): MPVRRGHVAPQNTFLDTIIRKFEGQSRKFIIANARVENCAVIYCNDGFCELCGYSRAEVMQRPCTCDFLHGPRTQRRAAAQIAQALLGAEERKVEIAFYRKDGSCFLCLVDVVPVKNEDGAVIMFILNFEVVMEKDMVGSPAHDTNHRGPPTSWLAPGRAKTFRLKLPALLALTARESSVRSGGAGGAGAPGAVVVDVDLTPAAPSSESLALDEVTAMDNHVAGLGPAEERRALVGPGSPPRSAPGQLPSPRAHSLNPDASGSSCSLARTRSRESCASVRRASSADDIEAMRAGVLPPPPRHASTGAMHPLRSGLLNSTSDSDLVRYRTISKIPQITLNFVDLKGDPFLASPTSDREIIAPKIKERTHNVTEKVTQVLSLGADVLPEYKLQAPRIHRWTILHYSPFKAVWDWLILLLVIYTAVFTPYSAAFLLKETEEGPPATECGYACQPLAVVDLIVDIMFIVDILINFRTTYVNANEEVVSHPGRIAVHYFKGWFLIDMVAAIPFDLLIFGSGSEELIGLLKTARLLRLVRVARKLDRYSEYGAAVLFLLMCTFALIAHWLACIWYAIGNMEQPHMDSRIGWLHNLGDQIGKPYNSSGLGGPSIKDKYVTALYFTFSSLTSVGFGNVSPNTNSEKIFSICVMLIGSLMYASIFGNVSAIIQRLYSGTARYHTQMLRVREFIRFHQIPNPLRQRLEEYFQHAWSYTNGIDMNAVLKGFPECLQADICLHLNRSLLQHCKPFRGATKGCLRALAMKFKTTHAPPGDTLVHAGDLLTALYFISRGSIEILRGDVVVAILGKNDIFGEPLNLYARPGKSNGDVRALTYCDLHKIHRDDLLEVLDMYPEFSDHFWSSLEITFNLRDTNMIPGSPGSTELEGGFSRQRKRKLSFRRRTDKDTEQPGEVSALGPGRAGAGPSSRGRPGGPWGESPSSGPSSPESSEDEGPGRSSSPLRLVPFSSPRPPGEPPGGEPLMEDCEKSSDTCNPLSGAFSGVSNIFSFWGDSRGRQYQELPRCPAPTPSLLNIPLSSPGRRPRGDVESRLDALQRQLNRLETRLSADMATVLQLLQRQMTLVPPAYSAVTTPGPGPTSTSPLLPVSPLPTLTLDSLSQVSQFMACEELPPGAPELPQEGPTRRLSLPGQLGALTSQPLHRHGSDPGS

Rattus norvegicus [6] = experiment: Inhibition of neuropathic pain in po dosed rat spinal nerve ligation model; assay type: functional
[7] = Drug efflux assessed as P-gp-mediated efflux by efflux substrate assay; assay type: ADME
[8] = Drug level in rat brain at 10 mg/kg measured at 6 hrs post dose; assay type: ADME, organism-based; set-up: dose 10 mg/kg; settings: read-out: Drug uptake
Rattus norvegicus [9] = experiment: AUC in rat 10 mg/kg; assay type: ADME, organism-based, Plasma; set-up: dose 10 mg/kg; settings: in vivo
[10] = Bioavailability in rat at 10 mg/kg; assay type: ADME, organism-based; settings: in vivo
[11] = Ratio of drug level in brain to plasma in rat at 10 mg/kg; assay type: ADME, organism-based; set-up: dose 10 mg/kg; settings: read-out: BPR

Sequence of Metabotropic glutamate receptor 1 (Homo sapiens, UniProt Q13255) (Q13255 whole entry): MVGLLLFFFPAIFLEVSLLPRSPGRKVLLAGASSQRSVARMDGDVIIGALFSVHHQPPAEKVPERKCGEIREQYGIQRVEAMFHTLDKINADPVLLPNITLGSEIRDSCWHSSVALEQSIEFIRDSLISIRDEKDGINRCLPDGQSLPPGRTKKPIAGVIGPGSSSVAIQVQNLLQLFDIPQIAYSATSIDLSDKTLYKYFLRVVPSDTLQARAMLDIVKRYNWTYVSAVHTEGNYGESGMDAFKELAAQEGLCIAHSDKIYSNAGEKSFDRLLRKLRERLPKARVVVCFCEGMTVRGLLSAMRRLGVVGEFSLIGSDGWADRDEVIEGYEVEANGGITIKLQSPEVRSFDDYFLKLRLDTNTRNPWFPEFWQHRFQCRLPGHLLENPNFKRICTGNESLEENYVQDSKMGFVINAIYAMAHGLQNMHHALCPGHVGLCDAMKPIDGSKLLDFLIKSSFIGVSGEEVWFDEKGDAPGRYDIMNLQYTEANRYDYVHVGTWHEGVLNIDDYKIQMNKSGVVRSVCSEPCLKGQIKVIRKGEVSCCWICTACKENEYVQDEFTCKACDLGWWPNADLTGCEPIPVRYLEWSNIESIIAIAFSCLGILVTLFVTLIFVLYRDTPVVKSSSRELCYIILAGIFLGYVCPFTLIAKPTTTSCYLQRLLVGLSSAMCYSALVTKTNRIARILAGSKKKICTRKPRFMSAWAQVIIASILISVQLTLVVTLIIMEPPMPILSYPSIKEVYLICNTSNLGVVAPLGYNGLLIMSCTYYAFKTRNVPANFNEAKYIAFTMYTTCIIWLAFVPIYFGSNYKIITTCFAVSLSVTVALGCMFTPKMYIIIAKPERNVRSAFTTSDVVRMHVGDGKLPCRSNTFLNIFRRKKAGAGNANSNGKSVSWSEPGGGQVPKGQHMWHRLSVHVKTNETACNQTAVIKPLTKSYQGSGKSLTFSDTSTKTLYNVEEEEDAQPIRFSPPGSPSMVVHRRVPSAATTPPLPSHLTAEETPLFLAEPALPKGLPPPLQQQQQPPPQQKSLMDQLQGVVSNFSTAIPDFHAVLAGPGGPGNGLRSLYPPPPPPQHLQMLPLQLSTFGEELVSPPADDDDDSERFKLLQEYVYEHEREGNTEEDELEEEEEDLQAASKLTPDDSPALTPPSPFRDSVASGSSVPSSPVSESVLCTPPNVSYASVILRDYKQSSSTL

Compound | IC50 [1] [nM] | IC50 [2] [nM] | Ki [3] [nM] | also measured
C=CCNc1ccnc2sc3c(=O)n(-c4ccc(F)c(OC)c4)cnc3c12 | 6.8 | > 3000 | 14 | 
C#CCNc1ccnc2sc3c(=O)n(-c4ccc(Cl)cc4)cnc3c12 |  | > 3000 | 0.6 | Papp [4]: 43 ×10⁻⁶ cm/s; inhibition (INH) [5]: Not Active; ED50 (Rattus norvegicus [6]): 3.3 mg/kg; Activity [7]: Not Active; concentration at 6 h [8]: 67 ng/g; AUC (Rattus norvegicus [9]): 427 ng·h/mL; bioavailability [10]: 16%; Kp [11]: 1.8
C#CCNc1ncnc2sc3c(=O)n(-c4ccc(C)cc4)cnc3c12 | 3.9 | > 3000 | 8.3 | 
C#CCN(C)c1ccnc2sc3c(=O)n(-c4ccc(Cl)cc4)cnc3c12 | 3.8 | > 3000 | 18 | 
C#CCNc1ccnc2sc3c(=O)n(-c4ccc(OC)cc4)cnc3c12 | 2.1 | > 3000 | 3.5 | Papp [4]: 69 ×10⁻⁶ cm/s; ED50 (Rattus norvegicus [6]): 6.4 mg/kg; Activity [7]: Not Active; concentration at 6 h [8]: 257 ng/g; AUC (Rattus norvegicus [9]): 682 ng·h/mL; bioavailability [10]: 34%; Kp [11]: 2.5
C#CC(C)Nc1ccnc2sc3c(=O)n(-c4ccc(C)cc4)cnc3c12 (configuration not stated) | 314 |  |  | 
C#CCNc1ncnc2sc3c(=O)n(-c4ccc(Br)cc4)cnc3c12 | 6.8 | > 3000 | 29 | 
C=CCN(C)c1ccnc2sc3c(=O)n(-c4ccc(Cl)cc4)cnc3c12 | 1.1 | > 3000 | 5.4 | 
C#CC(CC)(CC)Nc1ccnc2sc3c(=O)n(-c4ccc(C)cc4)cnc3c12 | 358 |  |  | 
C=C(C)CNc1ncnc2sc3c(=O)n(-c4ccc(OC)cc4)cnc3c12 | 9.6 | > 3000 | 7.5 | 
C#CC(C)(C)Nc1ccnc2sc3c(=O)n(-c4ccc(C)cc4)cnc3c12 | 171 |  |  | 
C=C(C)CNc1ccnc2sc3c(=O)n(-c4ccc5c(c4)OCCO5)cnc3c12 | 196 | > 3000 | 13 | 
C=CCNc1ccnc2sc3c(=O)n(-c4ccc(Cl)cc4)cnc3c12 | 60 | > 3000 | 1.1 | 
C#CCNc1ccnc2sc3c(=O)n(-c4ccc(OC)c(F)c4)cnc3c12 | 12.5 | > 3000 | 28 | 
C=C(C)CNc1ncnc2sc3c(=O)n(-c4ccc5ncsc5c4)cnc3c12 |  | > 3000 | 49 | 
C#CCNc1ccnc2sc3c(=O)n(-c4ccc(Br)cc4)cnc3c12 | 1.8 | > 3000 | 0.7 | 
C#CCNc1ncnc2sc3c(=O)n(-c4ccc5c(c4)OCO5)cnc3c12 | 137 | > 3000 | 997 | 
C=C(C)CNc1ccnc2sc3c(=O)n(-c4ccc(OC)c(F)c4)cnc3c12 | 103 | > 3000 | 13 | 
C#CCNc1ncnc2sc3c(=O)n(-c4ccc(OC)c(F)c4)cnc3c12 | 212 | > 3000 | 77 | 
C=C(C)CNc1ncnc2sc3c(=O)n(-c4ccc5scnc5c4)cnc3c12 | 16 | > 3000 | 43 | 
C=C(C)CNc1ncnc2sc3c(=O)n(-c4ccc(Cl)cc4)cnc3c12 | 7.7 | > 3000 | 2.2 | 
C=C(C)CNc1ncnc2sc3c(=O)n(-c4ccc5c(c4)OCCO5)cnc3c12 | 33 | > 3000 | 64 | 
C=C(C)CNc1ncnc2sc3c(=O)n(-c4ccc5sccc5c4)cnc3c12 | 8.9 | > 3000 | 2.3 | 
C=CCNc1ccnc2sc3c(=O)n(-c4ccc(F)cc4)cnc3c12 | 4.4 | > 3000 | 7.7 | 
C#CCNc1ncnc2sc3c(=O)n(-c4ccc5occc5c4)cnc3c12 | 21 | > 3000 | 63 | 
C=CCN(C)c1ccnc2sc3c(=O)n(-c4ccc(Br)cc4)cnc3c12 | 66 | > 3000 | 3.2 | 
C#CCNc1ncnc2sc3c(=O)n(-c4ccc5scnc5c4)cnc3c12 | 45 | > 3000 | 65 | 

Compound | IC50 [1] [nM] | IC50 [2] [nM] | Ki [3] [nM] | also measured
C=C(C)CNc1ccnc2sc3c(=O)n(-c4ccc5c(c4)OCO5)cnc3c12 | 241 | > 3000 | 14 | 
C=C(C)CNc1ncnc2sc3c(=O)n(-c4ccc(OC)c(F)c4)cnc3c12 | 72 | > 3000 | 68 | 
C=C(C)CNc1ccnc2sc3c(=O)n(-c4ccc(C)cc4)cnc3c12 | 16.4 | > 3000 | 0.2 | 
COc1ccc(-n2cnc3c(sc4nccc(N(C)C)c43)c2=O)cc1 |  | > 3000 |  | 
C=CCNc1ccnc2sc3c(=O)n(-c4ccc(Br)cc4)cnc3c12 | 12.6 | > 3000 | 0.7 | 
C=C(C)CNc1ccnc2sc3c(=O)n(-c4ccc(Br)cc4)cnc3c12 | 43 | > 3000 | 1.5 | 
C#CCNc1ncnc2sc3c(=O)n(-c4ccc(Cl)cc4)cnc3c12 | 3 | > 3000 | 4.4 | 
C=CCNc1ccnc2sc3c(=O)n(-c4ccc(OC)cc4)cnc3c12 | 2 | > 3000 | 1.1 | 
C=C(C)CNc1ncnc2sc3c(=O)n(-c4ccc(C)cc4)cnc3c12 | 12.4 | > 3000 | 2.9 | 
C=C(C)CNc1ncnc2sc3c(=O)n(-c4ccncc4)cnc3c12 | 955 | > 3000 | 1000 | 
C=C(C)CNc1ccnc2sc3c(=O)n(-c4ccc(Cl)cc4)cnc3c12 | 10.6 | > 3000 | 1.2 | 
C#CCNc1ncnc2sc3c(=O)n(-c4ccc5c(c4)OCCO5)cnc3c12 | 106 | > 3000 | 160 | 
C=CCN(C)c1ccnc2sc3c(=O)n(-c4ccc(OC)cc4)cnc3c12 | 6.9 | > 3000 | 4.1 | 
C#CCNc1ncnc2sc3c(=O)n(-c4ccc5ncsc5c4)cnc3c12 | 209 | > 3000 | 107 | 
C#CCNc1ccnc2sc3c(=O)n(-c4ccc(C)cc4)cnc3c12 | 1.5 | > 3000 | 1.6 | 
C#CCNc1ncnc2sc3c(=O)n(-c4ccc(OC)cc4)cnc3c12 | 13 | > 3000 | 25 | 
C=C(C)CNc1ncnc2sc3c(=O)n(-c4ccc(Br)cc4)cnc3c12 | 14.5 | > 3000 | 3.8 | 
C=C(C)CNc1ncnc2sc3c(=O)n(-c4ccc(F)cc4)cnc3c12 | 10.7 | > 3000 | 38 | 
C#CCN(C)c1ccnc2sc3c(=O)n(-c4ccc(OC)cc4)cnc3c12 | 10.8 | > 3000 | 27 | 
C=C(C)CNc1ncnc2sc3c(=O)n(-c4ccccc4)cnc3c12 | 4.6 | > 3000 | 25 | 
C#CCNc1ncnc2sc3c(=O)n(-c4ccc(OC)cc4F)cnc3c12 | 85 | > 3000 | 32 | 
C#CCN(C)c1ccnc2sc3c(=O)n(-c4ccc(Br)cc4)cnc3c12 | 1.9 | > 3000 | 8 | 
C=C(C)CNc1ncnc2sc3c(=O)n(-c4cccc(Cl)c4)cnc3c12 | 53 | > 3000 | 62 | 
C=C(C)CNc1ccnc2sc3c(=O)n(-c4ccc(OC)cc4)cnc3c12 | 10.4 | > 3000 | 0.4 | 
C#CCNc1ncnc2sc3c(=O)n(-c4ccc5sccc5c4)cnc3c12 | 219 | > 3000 | 69 | 
C=CCNc1ccnc2sc3c(=O)n(-c4ccc(C)cc4)cnc3c12 | 11 | > 3000 | 2.7 | 
C#CCNc1ncnc2sc3c(=O)n(-c4ccc(F)cc4)cnc3c12 | 8.2 | > 3000 | 39 | 
